# High-throughput results (PubChem BioAssay)
# A selection: hits, their analogues and other compounds. The true share with any hit is near 1.5%.
# HEK293 NFkB inh = inhibitors of PMA/ionomycin-induced NF-kB reporter, primary screen, antigen receptor NF-kB inhibitor project, cell-based, HEK-293 luciferase reporter, luminescence. 62,000 compounds, 0.21% hits. HEK-293 NF-kB luciferase reporter. inhibition, % at 3 µM;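 active = inhibition above the mean of all tested compounds plus 3 SD, cut at about 40% in these data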;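 note: 0% = stimulated DMSO wells and 100% = 10 µM reference inhibitor 5653914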
#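 System: NF-kB luciferase reporter HEK-293 cells | Replication: Single test | Control set: DMSO vs reference inhibitor | Evaluation: % inhibition | Schedule: 1 h pretreatment, 16 h stimulation, 37 °C | Probe or stimulus: PMA with ionomycin | Compound dosing: One dose, 3 µM | Detection: Luciferase luminescence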
# HePTP inhibitor = inhibitors of human HePTP phosphatase, primary screen, biochemical, absorbance, leukemia target; Tyrosine-protein phosphatase non-receptor type 7 (Homo sapiens), P35236; recombinant HePTP phosphatase activity, OD absorbance; inhibition, % at 20 µM; 110,000 compounds, 0.64% hits; in the data active = inhibition above about 50%;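 note: plate controls were vehicle for no effect and reference inhibitor for full effect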
# AP complement = alternative complement pathway inhibitors, primary screen, biochemical, ELISA, human serum, orthogonally pooled compounds; inhibition, % at 5 µM; LPS-coated ELISA, C3 deposition; tested in compound mixtures; 62,000 compounds, 0.08% hits;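 active = inhibition above 30% in each of the two pooled mixtures holding the compound, so the lower value exceeds 30%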;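 note: 0% = serum in Mg-EGTA without compound and 100% = EDTA serum blank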
#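 Test system: human serum complement alternative pathway, C3 deposition onto LPS / Medium: Mg2+-EGTA GVB++ buffer containing human serum at 1:15 dilution / Probe or stimulus: Plate-bound LPS / Times: 1 h at 37 °C / Signal: ELISA with HRP anti-human C3 antibody, TMB substrate, absorbance 450 nm / Measure: percent inhibition / Repeats: two pool placements per compound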
# PLK1 kinase inh = human PLK1 kinase inhibitors, primary screen, biochemical, TR-FRET; Serine/threonine-protein kinase PLK1 (Homo sapiens), P53350; recombinant PLK1 kinase, TR-FRET peptide phosphorylation; inhibition, % at 10 µM; 97,000 compounds, 0.53% hits; AID 619, 2007;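 active = inhibition of 50% or more in the single-concentration screen; inactive = inhibition below 50%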;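 note: 0% = DMSO max control and 100% = H-89 dihydrochloride min control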
# Target sequence (P53350 whole entry, looked up): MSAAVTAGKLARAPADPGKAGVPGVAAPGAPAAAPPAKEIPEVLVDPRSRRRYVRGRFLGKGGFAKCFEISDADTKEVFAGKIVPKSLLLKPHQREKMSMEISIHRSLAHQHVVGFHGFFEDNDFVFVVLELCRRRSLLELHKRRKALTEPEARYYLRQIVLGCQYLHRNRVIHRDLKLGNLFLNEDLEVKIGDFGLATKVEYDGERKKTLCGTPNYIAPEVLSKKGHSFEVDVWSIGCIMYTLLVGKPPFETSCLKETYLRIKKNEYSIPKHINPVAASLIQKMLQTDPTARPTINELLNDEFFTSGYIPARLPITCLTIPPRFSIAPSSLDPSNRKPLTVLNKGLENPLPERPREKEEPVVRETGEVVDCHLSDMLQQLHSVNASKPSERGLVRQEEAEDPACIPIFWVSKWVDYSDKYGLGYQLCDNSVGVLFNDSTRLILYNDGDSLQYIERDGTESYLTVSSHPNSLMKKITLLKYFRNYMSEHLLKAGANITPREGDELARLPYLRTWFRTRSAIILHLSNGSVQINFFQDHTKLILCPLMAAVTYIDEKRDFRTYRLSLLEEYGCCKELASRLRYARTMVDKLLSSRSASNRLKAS
# PLK1 PBD inh = Plk1 polo box domain binding inhibitors, primary screen, biochemical, fluorescence polarization | AID 693, 2007 | 97,000 compounds, 0.13% hits | inhibition, %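 (tested at about 20 µM)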 | Plk1 PBD phosphopeptide binding | Serine/threonine-protein kinase PLK1 (Homo sapiens), P53350; in the data active = inhibition above about 34%, passing the limit was not always enough
# Pyk2 oligo antag = antagonists of Pyk2 self-association, primary screen, Q293 cells, FERM NanoBiT luminescence, HTS | Protein-tyrosine kinase 2-beta (Homo sapiens), Q14289 | hits give low values | z-score (the deposit names both 25 µM and 10 µM) | 99,000 compounds, 0.83% hits | AID 1347419, 2020;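 active = Z-score of -3 or lower, scaled per plate to the spread of control and sample wells; inactive = z-score above -3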;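 note: negative z-score means lost luminescence so less FERM oligomerization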
# * marks the source's active call; other numbers are inactive results; x = no result given.
SMILES,HEK293 NFkB inh,HePTP inhibitor,AP complement,PLK1 kinase inh,PLK1 PBD inh,Pyk2 oligo antag
COc1ccc(/C=C2\C(=O)NC(=O)N(c3ccc(Br)c(C)c3)C2=O)cc1,x,2,x,x,x,x
Cc1cccc(N2CCN(S(=O)(=O)c3ccc(S(=O)(=O)N4CCCC4)cc3)CC2)c1C,x,x,x,-15,-13,0.59
O=C(O)CCN1C(=O)/C(=C/c2ccc(-c3ccccc3[N+](=O)[O-])o2)SC1=S,x,70*,x,x,x,x
CN(C)c1ccc(/C=C2\SC(N3CCN(C4=NC(=O)/C(=C\c5ccc(N(C)C)cc5)S4)CC3)=NC2=O)cc1,x,-8,x,x,x,x
CCN=c1scc(C)n1/N=C/c1ccsc1,-14,4,-1,-1,8,0.1
Cc1cccc(C(=O)NC2CC(C)(C)NC(C)(C)C2)c1,10,-4,5,1,-14,0.48
COC(=O)c1ccc(C(=O)Nc2cc(Cl)ccc2Cl)cc1NC(=O)C(C)Oc1ccccc1 (centres undefined),x,66*,x,x,x,x
Cc1cccc(C(=O)Nc2ccc3nn(-c4ccc(F)cc4)nc3c2)c1,x,-11,x,x,x,x
O=C1CSC(=O)N1CNc1cc(Cl)ccc1Cl,x,14,x,x,x,x
Brc1ccc(-c2nc(-c3ccccn3)no2)cc1,x,-2,x,x,x,x
O=C1N=c2ccccc2=C1c1sc(=O)n(-c2cccc(O)c2)c1O,x,-18,x,x,x,x
O=C1NC(=S)S/C1=C/c1ccc(Sc2ccccc2)o1,x,87*,x,x,x,x
O=C1C(Cl)=C/C(=N\S(=O)(=O)c2ccc(Cl)cc2)C(Cl)=C1Cl,x,5,x,x,x,x
CCOc1cc(-c2c(C#N)c(N)nc3c2CCCC3C)ccc1O (centres undefined),-2,0,-5,-2,2,-3.1*
Nn1c(Nc2ccccc2)nc2ccccc2c1=O,3,0,2,59*,4,-0.63
Cc1ccc(-n2c(=O)[nH]cc(C(=O)Nc3ccc4c(c3)OCCO4)c2=O)cc1,11,-6,-4,-1,3,-3.1*
O=C(Nc1ccccc1)NC1CCCCC1,x,89*,x,-7,-9,0.05
c1ccc(-c2noc(-c3ccc4c(c3)OCO4)n2)nc1,41*,0,8,x,x,-0.45
CN(C1=NC(=O)/C(=C\C(Cl)=C\c2ccc([N+](=O)[O-])cc2)S1)c1ccc(O)cc1,x,8,x,x,x,x
CCSc1nnc(NC(=O)CSc2c(Cl)cccc2Cl)s1,x,x,x,-6,-2,-3.2*
CCOc1ccc(NC(=O)c2cccc(Oc3ccccc3)c2)c([N+](=O)[O-])c1,x,5,x,x,x,x
CCS(=O)(=O)Nc1ccc(C2=NN(C(=O)c3ccco3)C(c3ccc(C)cc3)C2)cc1 (centres undefined),x,x,x,-3,-18,-3*
Cc1ccc(NC(=O)c2c(-c3ccccc3)noc2C)cc1C,x,104*,x,x,x,x
CCN1C(=O)C2(C(C#N)=C(N)Oc3n[nH]c(C(C)C)c32)c2ccccc21 (centres undefined),-10,6,5,0,8,-0.34
O=c1c2c(nc3cc(-c4ccccc4)[nH]n13)CCS2,x,-1,x,-7,-6,-0.2
SMILES,HEK293 NFkB inh,HePTP inhibitor,AP complement,PLK1 kinase inh,PLK1 PBD inh,Pyk2 oligo antag
COc1ccc(CN2CCN(C(=O)c3cccc(Cl)c3)CC2)c(OC)c1OC,x,5,x,x,x,x
O=C(O)c1cc(-c2ccc(/C=C/c3cc(C(F)(F)F)[nH]c(=O)n3)o2)ccc1Cl,x,65*,x,x,x,x
CCCC(=O)Nc1ccc2nc(SCC(=O)Nc3ccc(N4CCOCC4)c(Cl)c3)sc2c1,x,x,x,-7,-5,-3.5*
CCn1c(SCC(=O)Nc2nccs2)nnc1-c1ccc(C)cc1,7,13,15,16,-10,-0.01
CCC(=O)c1ccc(OCC(O)CN2CCOCC2)cc1 (centres undefined),8,6,17,-15,-20,0.52
Cn1cc(/C=N/n2cnc3scc(-c4ccc(Cl)cc4)c3c2=O)c2ccccc21,40*,-5,2,-6,5,0.16
Cc1sc(NC(=O)c2ccco2)c(CN2CCC(C)CC2)c1C,x,x,x,-7,-20,-0.46
C#CCn1c(=NC(=O)CN2C(=O)CCC2=O)sc2cccc(C)c21,5,6,10,62*,-39,x
CCc1ccccc1NC(=O)CN(c1ccc(F)cc1)S(=O)(=O)c1ccccc1,x,4,x,x,x,x
C=CCN1C(=O)NC(=O)/C(=C/c2ccc(OCc3ccccc3[N+](=O)[O-])c(OC)c2)C1=O,x,2,x,x,x,x
COc1ccc(-n2ncc3c(N4CCCCC4)ncnc32)cc1,58*,0,9,x,x,x
CN(C1=NC(=O)S/C1=C\c1ccc([N+](=O)[O-])cc1)c1ccc(O)cc1,x,56*,x,x,x,x
COc1cc(C=C2C(=O)OC(C)(C)OC2=O)cc(Cl)c1O,x,6,x,x,x,x
Cc1cc(-c2ccccc2)n2ncc(C#N)c2n1,28,0,6,54*,24,x
Cc1cc(S(=O)(=O)N2CCN(c3ccccc3C)CC2)ccc1F,8,17,9,-21,2,-3.6*
CCOc1ccc2nc(SCc3ccccn3)sc2c1,x,79*,x,x,x,x
Cc1cccc(NS(=O)(=O)c2cc(C(=O)OCC(=O)Nc3cc(C)on3)ccc2C)c1,10,2,9,3,28,-3.4*
N#CCSc1nccc(-c2cc(Cl)sc2Cl)n1,x,x,x,5,22,-0.47
Cc1c(C(=O)OCCOC(C)C)[nH]c2c1C(=O)CC(c1ccco1)C2 (centres undefined),48*,9,7,x,x,x
CC(C)NC(=O)CN(C)S(=O)(=O)c1ccc(F)cc1,8,-2,-1,-7,24,0.63
Cc1cccc(N2C(=O)NC(=O)/C(=C/c3ccc(Br)o3)C2=O)c1,x,75*,x,x,x,x
COc1ccc(CNc2nc(NCc3ccc(OC)c(OC)c3)n(C(=O)c3cccs3)n2)cc1OC,x,x,x,-14,-18,-3.4*
C=C(C)COc1cc2oc(=O)c3c(c2cc1Cl)CCCC3,x,3,x,x,x,x
Cc1ccc(OCCOCCOc2ccc(Br)cc2/C=N\n2cnnc2)cc1,x,-1,x,x,x,x
CCC(O)C#CC1(C)CCCC(C)(C)O1 (centres undefined),x,-15,x,x,x,x
SMILES,HEK293 NFkB inh,HePTP inhibitor,AP complement,PLK1 kinase inh,PLK1 PBD inh,Pyk2 oligo antag
COc1ccc(/C=C2\SC(=S)NC2=O)cc1C,x,9,x,x,x,x
COc1cc(S(=O)(=O)N2CCOCC2)ccc1NC(=O)CSc1nnc(N)s1,10,1,33*,0,-10,0.27
CCOc1ccc(C)cc1S(=O)(=O)Nc1ccc(Cl)cn1,x,x,x,0,-12,0.17
CCOc1cc(OCC)cc(C(=O)Nc2cccc(-c3nc4cc(C)ccc4o3)c2C)c1,x,7,x,x,x,x
Cc1onc(-c2c(F)cccc2Cl)c1C(=O)Nc1nc2c(s1)CCCC2,7,6,8,-3,-13,-3.6*
CCOC(=O)c1c(C)[nH]c(C)c1C(=O)COC(=O)CCOc1ccccc1OC,18,6,6,65*,0,-0.29
O=C(COC(=O)c1ccccc1C(F)(F)F)c1ccc(Cl)cc1,x,-5,x,x,x,x
C=CCn1c(N)c(C(=O)Nc2ccc(C)c(C)c2)c2nc3ccccc3nc21,x,x,x,-12,8,-4*
